Results from ChEMBL document CHEMBL3272237, “Gliotoxin analogues as inhibitors of reverse transcriptase. 1. Effect of lipophilicity” (J Med Chem, 1978).

Tests used:
[1] = Lipophilicity of the compound by reversed-phase HPLC analysis; details: ODS stationary phase, MeOH-H2O (2:1) mobile phase
[2] = test system: Moloney murine leukemia virus; experiment: Inhibition of Moloney murine leukemia virus reverse transcriptase using [3H-methyl]-dTTP as substrate after 120 mins; parameters: unit not given here
Summary of the method: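 Enzyme source was Moloney MLV from infected NIH-3T3 cells, gradient-purified, used as whole virus. Mix: 40 mM Tris-HCl pH 7.8, 50 mM NaCl, 2 mM MnCl2, 1.6 mM DTT, 0.0125% Triton X-100, 0.64 mM each dATP/dCTP/dGTP, [methyl-3H]dTTP. Compounds were tested at 4–400 μg/mL (Me2SO up to 4%). Incubation was 37 °C, sampled at 120 min for acid-precipitable counts, mean of three runs. I50 read from %-of-Me2SO-control plot.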

[3] = Lipophilicity of the compound by reversed-phase TLC analysis; format: physicochemical; details: RP-TLC on silylated silica plates impregnated with Dow-Corning 704 fluid
Summary of the method: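 Silica gel F-254 plates were silanized with 5% (CH3)2SiCl2 in toluene, then impregnated with 5% Dow-Corning 704 fluid in ether. Spots were 1 μL of 3 mg/mL CH2Cl2 solution. Plates were developed in acetone–water 3:1 saturated with the fluid and visualized with 2% aqueous AgNO3. Rm = log(1/Rf − 1), averaged over five determinations.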

Structure (SMILES)	log k' [1]	log(I50×10^5) [2]	Rm [3]
CC12SSC3(C(=O)N1c1ccccc1)N(C2=O)c1ccccc1C3(C)C (stereo unspecified)	-0.1127	1.69	0.2892
CN1C(=O)C23SSC1(c1ccccc1)C(=O)N2c1ccccc1C3(C)C (stereo unspecified)	-0.0527	0.978	0.3007
CN1CC(=O)N2c3ccccc3C(C)(C)C2(S)C1=O (stereo unspecified)	-1.067	2.07	0.0132

Second part, the molecule after the results:

log k' [1]	log(I50×10^5) [2]	Rm [3]	Structure (SMILES)
-0.0817	1.06	0.2717	CCCN1C(=O)C23SSC1(C)C(=O)N2c1ccccc1C3(C)C (stereo unspecified)
0.0994	0.574	0.3514	CC12SSC3(C(=O)N1Cc1ccccc1)N(C2=O)c1ccccc1C3(C)C (stereo unspecified)
-0.34	1.89	0.1636	CCN1C(=O)C23SSC1(C)C(=O)N2c1ccccc1C3(C)C (stereo unspecified)
-0.1291	1.93	0.2769	CC(C)N1C(=O)C23SSC1(C)C(=O)N2c1ccccc1C3(C)C (stereo unspecified)
